For series [1], the system named is Salmonella typhimurium. Nature of the series: Antibacterial activity against Salmonella Typhimurium measured at MIC after 18 hrs by halo zone test. It is filed as functional, Salmonella enterica subsp. enterica serovar Typhimurium. Summed up: (§1)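 Disk diffusion. Strains subcultured 18 h at 37 °C in BHI, then suspended in saline by McFarland to about 10⁵ CFU/mL. Suspension mixed 1:1 with antibiotic agar at 40 °C and plated. 6.0 mm paper disks loaded with dilutions from a DMSO stock (1 mg per 100 of DMSO). Incubated 18 h at 36 °C. Inhibition zone (mm) measured at the MIC. Amoxicillin and DMSO disks as controls.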

The subject of series [2] is Escherichia coli. The experiment in a line: Antibacterial activity against Escherichia coli after 18 hrs by macro-dilution test. The class given is functional. Summed up: (§2)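 Tube macro-dilution. Compounds in DMSO serially diluted to final […]. 24 h old inoculum added to each tube. Standard inoculum […]. Incubated 18 h at 37 °C. MIC is the lowest concentration with no visible growth, read visually. DMSO negative and amoxicillin positive controls.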

The subject of series [3] is Streptococcus pyogenes. The experiment in a line: Antibacterial activity against Streptococcus pyogenes measured at MIC after 18 hrs by halo zone test. The class given is functional. The procedure, abridged: as §1
A short description of series [4]: Cytotoxicity against rat H9c2 cells assessed as cell viability at 1.57 to 200 mg/mL after 48 hrs by MTT assay. It is filed as cell-based. Conditions: in the assay text read “1.57 to 200 ug/mL” for “1.57 to 200 mg/mL”, read-out: Activity. Summed up: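 Subconfluent H9c2 cardiac myoblasts treated with increasing concentrations for 48 h at 37 °C in 5% CO₂, alongside untreated cells. Then washed in PBS and given MTT (5 mg/mL) for 45 min at 37 °C. Crystals dissolved in acid isopropanol, absorbance read at 570 nm. Viability is absorbance of treated relative to untreated cells. Triplicate. DMSO and amoxicillin controls.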

Series [5] concerns Salmonella typhimurium. The experiment in a line: Antibacterial activity against Salmonella Typhimurium after 18 hrs by macro-dilution test. The class given is functional, Salmonella enterica subsp. enterica serovar Typhimurium. The settings on record: Salmonella enterica. Summed up: as §2
Series [6] concerns Staphylococcus aureus. Nature of the series: Antibacterial activity against Staphylococcus aureus after 18 hrs by macro-dilution test. It is filed as functional. The procedure, abridged:
as §2

In series [7] the test system is Staphylococcus aureus. The experiment in a line: Antibacterial activity against Staphylococcus aureus measured at MIC after 18 hrs by halo zone test. The class given is functional. The procedure, abridged:
as §1

In series [8] the test system is Streptococcus pyogenes. Nature of the series: Antibacterial activity against Streptococcus pyogenes after 18 hrs by macro-dilution test. The class given is functional. The procedure, abridged: as §2
Series [9] has as its system Escherichia coli. Nature of the series: Antibacterial activity against Escherichia coli measured at MIC after 18 hrs by halo zone test. It is filed as functional. Summed up:
as §1

In brackets after ≈: the same amount, converted by molar mass. A value given as a limit tells only on which side of the number the result lay.

Take `CC(=O)N(C1=NN(C(C)=O)C(c2cc3cccc(Cl)c3nc2Cl)S1)c1ccccc1C` (stereo not given): the “inhibition zone (IZ)” value in the series on Salmonella typhimurium [1] is 16.86 mm; with Streptococcus pyogenes [3], 13.84 mm; with Staphylococcus aureus [7] it was 19.76 mm; in the series with Escherichia coli [9], 15.59 mm. Moreover, the MIC in the series on Escherichia coli [2] was found to be 32 µg/mL (≈ 67.6 µM); against Salmonella typhimurium [5], 32 µg/mL (≈ 67.6 µM); against Staphylococcus aureus [6], 16 µg/mL (≈ 33.8 µM); with Streptococcus pyogenes [8] it was 64 µg/mL (≈ 135 µM). The viability at 48 h in series [4] was greater than 80%.

For the compound `CC(=O)N(C1=NN(C(C)=O)C(c2cc3ccccc3nc2Cl)S1)c1ccccc1C` (stereo not given), the “inhibition zone (IZ)” value is 16.06 mm in the series with Salmonella typhimurium [1], 17.14 mm with Streptococcus pyogenes [3], 15.66 mm in the series on Staphylococcus aureus [7] and 15.84 mm in the series with Escherichia coli [9]. Also, the MIC in the series with Escherichia coli [2] was 32 µg/mL (≈ 72.9 µM); in the series with Salmonella typhimurium [5], 32 µg/mL (≈ 72.9 µM); against Staphylococcus aureus [6] it was 32 µg/mL (≈ 72.9 µM); in the series on Streptococcus pyogenes [8] it was 16 µg/mL (≈ 36.5 µM). For the same compound, in series [4], the viability at 48 h was greater than 80%.

For `CC(=O)N(C1=NN(C(C)=O)C(c2cc3ccccc3nc2Cl)S1)c1ccc(C)cc1` (stereo not given), the “inhibition zone (IZ)” value in the series on Salmonella typhimurium [1] is recorded as 16.89 mm; with Streptococcus pyogenes [3], 17 mm; in the series with Staphylococcus aureus [7], 18.27 mm; in the series with Escherichia coli [9], 16.4 mm. Further, the MIC in the series on Escherichia coli [2] turned out to be 32 µg/mL (≈ 72.9 µM); in the series with Salmonella typhimurium [5] it was 64 µg/mL (≈ 146 µM); in the series on Staphylococcus aureus [6], 32 µg/mL (≈ 72.9 µM); against Streptococcus pyogenes [8] it was 16 µg/mL (≈ 36.5 µM). Besides, in [4], the viability at 48 h was greater than 80%.

`CC(=O)N(C1=NN(C(C)=O)C(c2cc3cccc(C)c3nc2Cl)S1)c1ccc([N+](=O)[O-])cc1` (stereo not given): the “inhibition zone (IZ)” value was determined as 19.16 mm in the series on Salmonella typhimurium [1], 15.27 mm in the series with Streptococcus pyogenes [3], 16.54 mm in the series on Staphylococcus aureus [7] and 13.03 mm with Escherichia coli [9]. The MIC in the series on Escherichia coli [2], against Salmonella typhimurium [5], against Staphylococcus aureus [6] and against Streptococcus pyogenes [8] was 64 µg/mL (≈ 132 µM) throughout.

Turning to `CC(=O)N1N=C(N(C(C)=O)C2CCCC2)SC1c1cc2cccc(C)c2nc1Cl` (stereo not given), the “inhibition zone (IZ)” value in the series on Salmonella typhimurium [1] is recorded as 15.13 mm; with Streptococcus pyogenes [3], 17.71 mm; with Staphylococcus aureus [7] it was 19 mm; with Escherichia coli [9] it was 16.08 mm. Moreover, the MIC came to 128 µg/mL (≈ 297 µM) in the series with Escherichia coli [2], 128 µg/mL (≈ 297 µM) in the series with Salmonella typhimurium [5], 128 µg/mL (≈ 297 µM) with Staphylococcus aureus [6] and 64 µg/mL (≈ 149 µM) in the series with Streptococcus pyogenes [8].

In the case of `CC(=O)NC1=NN(C(C)=O)C(c2cc3cccc(C)c3nc2Cl)S1` (stereo not given), the “inhibition zone (IZ)” value stood at 18.08 mm in the series on Salmonella typhimurium [1], 16.77 mm in the series with Streptococcus pyogenes [3], 13.66 mm in the series with Staphylococcus aureus [7] and 18.34 mm with Escherichia coli [9]. Besides, the MIC against Escherichia coli [2] amounted to 256 µg/mL (≈ 706 µM); in the series on Salmonella typhimurium [5], 256 µg/mL (≈ 706 µM); against Staphylococcus aureus [6], 64 µg/mL (≈ 176 µM); with Streptococcus pyogenes [8], 64 µg/mL (≈ 176 µM).

`Cc1ccc(NC(=S)N/N=C/c2cc3cccc(C)c3nc2Cl)cc1`: the “inhibition zone (IZ)” value in the series on Salmonella typhimurium [1] was found to be 17.18 mm; in the series with Streptococcus pyogenes [3], 17.65 mm; in the series on Staphylococcus aureus [7], 19.24 mm; with Escherichia coli [9] it was 18.67 mm. Moreover, the MIC against Escherichia coli [2] was determined as 64 µg/mL (≈ 173 µM); in the series with Salmonella typhimurium [5] it was 32 µg/mL (≈ 86.7 µM); in the series with Staphylococcus aureus [6], 32 µg/mL (≈ 86.7 µM); against Streptococcus pyogenes [8], 64 µg/mL (≈ 173 µM).

Take `Fc1ccc(F)c(NC(=S)N/N=C/c2cc3ccccc3nc2Cl)c1`: the “inhibition zone (IZ)” value in the series on Salmonella typhimurium [1] is 11.56 mm; with Streptococcus pyogenes [3], 14.07 mm; in the series with Staphylococcus aureus [7], 16.75 mm; in the series with Escherichia coli [9], 10.13 mm. Besides, the MIC is 64 µg/mL (≈ 170 µM) in the series with Escherichia coli [2], 32 µg/mL (≈ 84.9 µM) against Salmonella typhimurium [5], 32 µg/mL (≈ 84.9 µM) in the series with Staphylococcus aureus [6] and 64 µg/mL (≈ 170 µM) with Streptococcus pyogenes [8].

As for `CC(=O)N1N=C(N(C(C)=O)C2CCCCC2)SC1c1cc2ccccc2nc1Cl` (stereo not given), the “inhibition zone (IZ)” value with Salmonella typhimurium [1] came out at 14.59 mm; in the series on Streptococcus pyogenes [3], 17.38 mm; in the series with Staphylococcus aureus [7], 14.03 mm; in the series with Escherichia coli [9], 15.63 mm. Besides, the MIC stood at 128 µg/mL (≈ 297 µM) in the series on Escherichia coli [2], 64 µg/mL (≈ 149 µM) against Salmonella typhimurium [5], 256 µg/mL (≈ 594 µM) in the series on Staphylococcus aureus [6] and 256 µg/mL (≈ 594 µM) in the series on Streptococcus pyogenes [8].

These data come from ChEMBL document CHEMBL1799921, “3-(1,3,4-Thiadiazole-2-yl)quinoline derivatives: synthesis, characterization and anti-microbial activity” (Eur J Med Chem, 2011).
